The target of one test is α2β4β3-nAChR (Homo sapiens, UniProt P30926+Q15822). Put plainly: two-electrode voltage clamp, Xenopus oocytes, peak inward current. The class given is cell-based. The method, boiled down: (§1)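 Human α2 and β4 (plus β3 for trinary) subunit cRNAs, ~4 ng each at 1:1 or 1:1:1, are injected into stage VI oocytes. Two to 7 days later, oocytes are clamped at –70 mV in Ringer, pH 7.5.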
For orientation: In two-electrode clamp one electrode senses voltage and the other passes current.

For the next test, the target named is α2β4-nAChR (Homo sapiens, UniProt P30926+Q15822). Described as above. It is filed as cell-based. The method, boiled down:
as §1

EC50 data for one compound are collected here from PMC3569009 (Journal of neurochemistry, 2012).

As usually defined, the EC50 is the concentration giving half of the maximal effect. High values mean a less potent agent, low ones a more potent agent.

α2β4-nAChR, sequence (Q15822 27-529): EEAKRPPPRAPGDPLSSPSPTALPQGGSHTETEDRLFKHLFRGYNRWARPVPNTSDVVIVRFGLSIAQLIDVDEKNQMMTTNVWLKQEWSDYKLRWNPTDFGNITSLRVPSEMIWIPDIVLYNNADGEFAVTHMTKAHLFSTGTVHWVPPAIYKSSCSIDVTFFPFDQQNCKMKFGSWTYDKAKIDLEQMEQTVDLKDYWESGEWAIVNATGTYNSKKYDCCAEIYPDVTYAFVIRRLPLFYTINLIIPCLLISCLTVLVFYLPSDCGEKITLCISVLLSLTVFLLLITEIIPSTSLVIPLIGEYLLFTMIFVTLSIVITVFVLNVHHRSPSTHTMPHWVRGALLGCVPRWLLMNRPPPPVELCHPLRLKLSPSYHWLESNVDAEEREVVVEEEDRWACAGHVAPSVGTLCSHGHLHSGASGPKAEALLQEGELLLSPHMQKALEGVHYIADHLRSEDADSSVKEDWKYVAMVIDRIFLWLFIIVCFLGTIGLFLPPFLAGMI
α2β4-nAChR, sequence (P30926 22-498): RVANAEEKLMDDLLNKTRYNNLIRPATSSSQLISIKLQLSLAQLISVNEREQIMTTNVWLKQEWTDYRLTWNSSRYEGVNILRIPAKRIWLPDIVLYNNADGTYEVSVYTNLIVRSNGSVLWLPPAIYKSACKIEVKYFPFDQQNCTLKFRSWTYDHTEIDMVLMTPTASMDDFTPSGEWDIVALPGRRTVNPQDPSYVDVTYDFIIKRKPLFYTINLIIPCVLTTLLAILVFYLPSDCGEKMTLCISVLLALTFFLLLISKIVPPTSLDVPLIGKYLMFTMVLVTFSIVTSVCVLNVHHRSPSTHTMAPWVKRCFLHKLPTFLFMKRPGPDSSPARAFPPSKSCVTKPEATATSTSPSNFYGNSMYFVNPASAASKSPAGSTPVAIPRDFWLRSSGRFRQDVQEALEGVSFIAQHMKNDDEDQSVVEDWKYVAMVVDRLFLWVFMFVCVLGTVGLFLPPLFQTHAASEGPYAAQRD
α2β4β3-nAChR, sequence (Q15822 27-529): as the sequence (Q15822 27-529) above
α2β4β3-nAChR, sequence (P30926 22-498): as the sequence (P30926 22-498) above
α2β4β3-nAChR, sequence (Q05901 22-458 partner): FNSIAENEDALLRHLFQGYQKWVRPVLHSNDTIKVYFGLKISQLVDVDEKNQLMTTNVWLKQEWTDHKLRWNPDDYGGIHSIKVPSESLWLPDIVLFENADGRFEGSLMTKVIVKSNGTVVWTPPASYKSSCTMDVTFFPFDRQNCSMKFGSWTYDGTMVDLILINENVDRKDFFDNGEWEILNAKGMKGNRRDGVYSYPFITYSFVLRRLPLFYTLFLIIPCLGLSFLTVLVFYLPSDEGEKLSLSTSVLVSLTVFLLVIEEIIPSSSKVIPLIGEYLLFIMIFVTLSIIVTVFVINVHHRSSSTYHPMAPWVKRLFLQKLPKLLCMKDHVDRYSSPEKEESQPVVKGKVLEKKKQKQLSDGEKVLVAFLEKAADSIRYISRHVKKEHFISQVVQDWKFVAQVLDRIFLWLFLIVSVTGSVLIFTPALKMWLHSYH

As for `CN1CCC[C@H]1c1cccnc1` [nicotine], the EC50 was determined as 7.3 µM on α2β4β3-nAChR and 8.6 µM at α2β4-nAChR.
